# Test results as given in paper PMC6331719 (The EMBO Journal, 2018).
# Square brackets hold non-standard residues; d marks the D form. Ends that are not written are not given here. Peptide text beside a SMILES is read from it. * marks the point of attachment. DON = [N-]=[N+]=CC(=O)CC[C@H](N)C(=O)O; Cbz = O=C(OCc1ccccc1)*
# Columns and labels:
# [1] = tested on: TG2 and CFTR; assay: Co-immunoprecipitation of TG2 and CFTR, Caco-2 cells; type: cell-based, human; conditions: Caco-2, pre-treatment
# [2] = tested on: TG2; assay: TG2 activity and TG2-catalysed crosslinking in Caco-2 cells; type: cell-based, human; conditions: Caco-2, Z-DON or TG2 siRNA
# [3] = tested on: CFTR (Caco‐2 cells); assay: Ussing chamber, CFTR-dependent Cl- secretion in Caco-2 cells; type: cell-based, human; conditions: for Effect on forskolin-inducible chloride current: Caco-2 or T84, 3 h, peptides 20 μg/ml, PT gliadin 500 μg/ml
# In short: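 Caco-2 or T84 monolayers grown on 0.4-μm Transwells to 800–1,200 Ω cm2, then mounted in Ussing chambers. Ringer both sides, 37°C, gassed with 95% O2/5% CO2. Cells pretreated 3 h with peptides (20 μg/ml) or PT gliadin (500 μg/ml), or given bath peptides (100 μM, 3–5 min) after 100 μM amiloride. VX-770 10 μM for 5 min. Forskolin 20 μM; peak CFTRinh172-sensitive Isc.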
# [4] = tested on: CFTR (Caco-2 and T84 cells); assay: Iodide efflux by SPQ in intestinal epithelial cells; type: cell-based, human; conditions: forskolin stimulation, 20 μg/ml 3 h, n = 3
# [5] = tested on: CFTR; assay: Co-immunoprecipitation of CFTR with biotinylated peptide, Caco-2 cells; type: binding, human; conditions: Caco-2, biotinylated peptide, 1 h
# [6] = tested on: recombinant human NBD1 (rhNBD1); assay: Surface plasmon resonance, rhNBD1; type: binding; conditions: CM5 chip, 20°C, HEPES pH 7.4, 2 mM ATP, 5 mM MgCl2; at least three independent experiments
# In short: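 NBD1 was recombinant human residues 389–678, immobilised by amine coupling to 2000 RU; a blank flow cell served as reference. Running buffer also contained 150 mM NaCl, 0.05% Tween-20 and 1 mM DTT, at a flow of 20 μl/min. Each run used three start-up buffer injections, a zero control, then a concentration series of peptide analyte.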
# [7] = target: NBD1 (Homo sapiens, UniProt P13569, F429S/F494N/Q637R); assay: NBD1 ATPase activity; type: biochemical
# [8] = tested on: Caco‐2 and T84 cells; assay: Cell viability of Caco-2 / T84 cells; type: cell-based, human; conditions: 3 h
# [9] = tested on: enterocytes / T cells; conditions: ref Maiuri et al, 2003; Meresse et al, 2009; Barone et al, 2014; cited from earlier work
# [10] = tested on: celiac PBMC; assay: Caco-2 / celiac PBMC bidimensional co-culture, cytokine release; type: cell-based, human; conditions: lower compartment, celiac vs control PBMC
# [11] = tested on: TG2 and NBD1; assay: Blue native PAGE, peptide with TG2 and rhNBD1; type: binding, human; conditions: Ca2+-activated TG2, biotinylated peptide
# In short: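 Recombinant proteins and the indicated peptides were pre-incubated together at 4°C for 30 min in buffer. Samples were then run under native conditions to preserve peptide/protein complexes.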
# [12] = target: wild‐type human NBD1[389–673], without any solubilizing mutations (human, UniProt P13569-1 389-673); assay: native gel or EMSA
# wild‐type human NBD1[389–673], without any solubilizing mutations, sequence (P13569 389-673, change not shown): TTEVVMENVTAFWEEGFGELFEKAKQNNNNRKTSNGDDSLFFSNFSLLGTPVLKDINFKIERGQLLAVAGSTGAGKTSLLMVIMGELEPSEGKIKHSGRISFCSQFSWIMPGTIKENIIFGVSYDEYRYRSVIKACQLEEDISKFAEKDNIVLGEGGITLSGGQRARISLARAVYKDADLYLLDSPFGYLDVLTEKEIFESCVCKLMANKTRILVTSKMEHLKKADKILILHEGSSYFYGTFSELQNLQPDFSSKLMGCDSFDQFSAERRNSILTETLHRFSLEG
# NBD1, sequence (P13569 389-678 F429S/F494N/Q637R): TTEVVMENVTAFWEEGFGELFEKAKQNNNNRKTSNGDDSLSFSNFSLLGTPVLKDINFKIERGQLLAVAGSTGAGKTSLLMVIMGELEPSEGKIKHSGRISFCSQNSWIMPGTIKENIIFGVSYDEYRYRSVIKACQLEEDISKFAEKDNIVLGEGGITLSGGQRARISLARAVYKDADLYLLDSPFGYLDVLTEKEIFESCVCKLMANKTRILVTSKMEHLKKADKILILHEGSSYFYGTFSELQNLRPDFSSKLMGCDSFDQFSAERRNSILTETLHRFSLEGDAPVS
molecule,measurement,setting,value
CC(=O)OCOC(=O)CN(CC(=O)OCOC(C)=O)c1ccccc1OCCOc1ccccc1N(CC(=O)OCOC(C)=O)CC(=O)OCOC(C)=O [BAPTA‐AM],Prevention of P31–43-induced TG2–CFTR interaction,[1],prevented
COC(=O)[C@H](CC(C)C)NC(=O)[C@@H]1CCCN1C(=O)[C@@H](NC(=O)[C@H](CCC(=O)C=[N+]=[N-])NC(=O)OCc1ccccc1)C(C)C [Z‐DON] (Cbz-[DON]VPL-OMe),Prevention of P31–43-induced TG2–CFTR interaction,[1],prevented
same,Inhibition of P31–43-induced glutamine-lysine bonds in CFTR immunoprecipitates,[2],undetectable
GAVAAVGVVAGA [PGAV],Effect on forskolin-inducible chloride current,[3],"but not P57–68, P33‐mer or PGAV"
same,Effect on rate of iodide efflux,[4],not by P57–68 or PGAV
LGQAAPFPPAAPY [4QA],Co-immunoprecipitation with CFTR,[5],marginal interaction with CFTR protein
same,SPR binding to rhNBD1,[6],strongly reduced as compared to unmutated P31–43
same,Inhibition of CFTR function by modified peptide,"[3]; Caco-2, 1 h",largely unable to inhibit CFTR function
"LGQQQPFPPQQPY-NH2 [P31–43, LGQQQPFPPQQPY]",IC50,[7],55.1 µM
same,Effect on cell viability,[8],did not affect cell viability
LQLQPFPQPQLPY PQPQLPYPQPQLPYPQPQPF [P33‐mer],Effect on forskolin-inducible chloride current,[3],"but not P57–68, P33‐mer or PGAV"
QLQPFPQPQLPY [P57–68],SPR binding to rhNBD1,[6],failed to induce any signal
same,Effect on forskolin-inducible chloride current,[3],"but not P57–68, P33‐mer or PGAV"
same,Enterocyte stress / T cell activation,[9],activating T cells in the absence of any toxic effect on epithelial cells
same,IFN-γ production,[10],but not the P57–68 or P31–43 alone
same,Binding to TG2 and complex formation with NBD1,[11],but not P57–68
same,Effect on rate of iodide efflux,[4],not by P57–68 or PGAV
"LGQQQPFPPQQPY (also: biotin tag, position not given here) [biotinylated P31–43]",binding result,[12],binds
